Results as given in ChEMBL document CHEMBL1926631, “N⁴-Aryl-6-substitutedphenylmethyl-7H-pyrrolo[2,3-d]pyrimidine-2,4-diamines as receptor tyrosine kinase inhibitors” (Bioorg Med Chem, 2012).

Experiments:
[1] = target: T1, Vascular endothelial growth factor receptor 2 (Homo sapiens, UniProt P35968); test: Inhibition of VEGFR2 tyrosine kinase activity in VEGF-stimulated human U251 cells after 60 mins by ELISA; type: cell-based, U-251
[2] = target: T1, Vascular endothelial growth factor receptor 2; test: Ratio of Sunitinib IC50 to compound IC50 for VEGFR2 tyrosine kinase activity in VEGF-stimulated human U251 cells; type: cell-based; settings: U-251
How it was run: (§1)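 U251 cells, which naturally express high VEGFR-2, were grown to 60–75% confluence, kept 18 h serum-free, then pre-treated 60 min with 0.10–333 μM inhibitor before 100 ng/mL VEGF for 10 min. Total tyrosine phosphorylation was read by fixed-cell HRP-anti-phosphotyrosine ELISA with luminol luminescence, as % of growth factor alone.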

[3] = target: T1, Vascular endothelial growth factor receptor 2; test: Ratio of semaxanib IC50 to compound IC50 for VEGFR2 tyrosine kinase activity in VEGF-stimulated human U251 cells; type: cell-based; settings: U-251; how it was run: as §1
A-431 = test: Cytotoxicity against EGFR overexpressing human A431 after 12 hrs by cyquant DNA dye-based fluorescence method; type: functional, cell-based; settings: A-431, 12 h
[4] = target: Epidermal growth factor receptor (Homo sapiens, UniProt P00533); test: Inhibition of EGFR tyrosine kinase activity in EGF-stimulated human A431 cells after 60 mins by ELISA; type: cell-based, A-431
Sequence of Epidermal growth factor receptor (P00533 whole entry): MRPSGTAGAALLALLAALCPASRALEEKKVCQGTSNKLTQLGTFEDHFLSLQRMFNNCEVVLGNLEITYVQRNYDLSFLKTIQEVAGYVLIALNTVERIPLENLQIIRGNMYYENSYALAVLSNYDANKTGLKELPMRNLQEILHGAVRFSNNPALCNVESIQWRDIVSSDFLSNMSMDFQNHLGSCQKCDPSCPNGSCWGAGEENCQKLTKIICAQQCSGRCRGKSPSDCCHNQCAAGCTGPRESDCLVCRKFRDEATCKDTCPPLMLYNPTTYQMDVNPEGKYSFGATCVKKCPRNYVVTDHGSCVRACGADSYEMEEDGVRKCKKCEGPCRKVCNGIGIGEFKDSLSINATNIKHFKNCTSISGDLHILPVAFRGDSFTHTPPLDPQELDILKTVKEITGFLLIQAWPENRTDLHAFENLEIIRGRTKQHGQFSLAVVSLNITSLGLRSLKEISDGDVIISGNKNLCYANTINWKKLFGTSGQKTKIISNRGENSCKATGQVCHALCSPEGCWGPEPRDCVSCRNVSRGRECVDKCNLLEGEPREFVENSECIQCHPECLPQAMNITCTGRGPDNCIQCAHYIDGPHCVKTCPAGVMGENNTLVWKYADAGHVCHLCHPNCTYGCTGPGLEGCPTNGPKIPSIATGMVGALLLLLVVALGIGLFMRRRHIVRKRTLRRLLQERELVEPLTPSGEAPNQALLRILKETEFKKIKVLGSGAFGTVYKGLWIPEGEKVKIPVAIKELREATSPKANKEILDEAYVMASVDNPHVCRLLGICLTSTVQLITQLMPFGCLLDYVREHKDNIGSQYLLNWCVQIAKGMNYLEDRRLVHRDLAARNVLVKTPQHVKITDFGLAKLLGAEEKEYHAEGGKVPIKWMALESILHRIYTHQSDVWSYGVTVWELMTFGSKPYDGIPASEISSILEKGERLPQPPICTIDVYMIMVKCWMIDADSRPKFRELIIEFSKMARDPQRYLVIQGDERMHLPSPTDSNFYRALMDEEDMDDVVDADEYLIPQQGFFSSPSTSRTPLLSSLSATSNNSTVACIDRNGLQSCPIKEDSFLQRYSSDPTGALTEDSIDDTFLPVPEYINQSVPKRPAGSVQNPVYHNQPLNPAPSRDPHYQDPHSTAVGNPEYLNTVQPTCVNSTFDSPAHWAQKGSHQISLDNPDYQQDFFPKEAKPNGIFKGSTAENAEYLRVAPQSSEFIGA

[5] = target: Platelet-derived growth factor receptor beta (Homo sapiens, UniProt P09619); test: Inhibition of PDGFRbeta tyrosine kinase activity in PDGF-BB-stimulated human SF-539 cells after 60 mins by ELISA; type: cell-based
Sequence of Platelet-derived growth factor receptor beta (P09619 whole entry): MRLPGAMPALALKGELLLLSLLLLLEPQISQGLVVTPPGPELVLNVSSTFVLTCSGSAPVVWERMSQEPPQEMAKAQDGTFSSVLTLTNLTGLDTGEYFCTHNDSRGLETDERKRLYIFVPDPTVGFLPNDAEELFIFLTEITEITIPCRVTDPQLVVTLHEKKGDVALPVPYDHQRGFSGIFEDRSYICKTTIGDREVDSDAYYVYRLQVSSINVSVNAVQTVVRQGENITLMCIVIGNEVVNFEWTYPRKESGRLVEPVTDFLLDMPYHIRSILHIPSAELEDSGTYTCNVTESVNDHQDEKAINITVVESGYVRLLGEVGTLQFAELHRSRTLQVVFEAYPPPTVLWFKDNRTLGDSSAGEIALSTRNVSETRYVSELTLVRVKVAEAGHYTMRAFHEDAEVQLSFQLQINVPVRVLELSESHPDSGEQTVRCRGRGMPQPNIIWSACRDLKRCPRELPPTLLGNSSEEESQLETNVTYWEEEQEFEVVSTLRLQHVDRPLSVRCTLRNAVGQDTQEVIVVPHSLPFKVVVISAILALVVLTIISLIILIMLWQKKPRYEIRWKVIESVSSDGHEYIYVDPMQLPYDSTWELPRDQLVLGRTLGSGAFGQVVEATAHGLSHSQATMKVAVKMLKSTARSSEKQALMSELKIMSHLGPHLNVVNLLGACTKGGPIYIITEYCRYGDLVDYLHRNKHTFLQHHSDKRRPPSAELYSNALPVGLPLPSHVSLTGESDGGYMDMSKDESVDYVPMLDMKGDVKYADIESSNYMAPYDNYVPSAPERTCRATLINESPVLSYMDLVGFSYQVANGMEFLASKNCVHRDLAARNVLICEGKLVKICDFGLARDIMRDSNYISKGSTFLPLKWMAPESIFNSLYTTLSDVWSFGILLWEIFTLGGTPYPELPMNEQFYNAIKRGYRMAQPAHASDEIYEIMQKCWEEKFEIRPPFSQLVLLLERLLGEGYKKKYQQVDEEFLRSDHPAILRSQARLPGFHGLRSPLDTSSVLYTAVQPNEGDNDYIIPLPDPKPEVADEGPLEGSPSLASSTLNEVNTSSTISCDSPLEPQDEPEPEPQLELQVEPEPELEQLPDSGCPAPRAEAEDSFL
How it was run: (§2)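 Lysed in ice-cold TBS/0.05% triton with protease and phosphatase inhibitors, heat/ethanol-fixed. Total phosphotyrosine read by HRP anti-phosphotyrosine with luminol chemiluminescence.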

[6] = target: Vascular endothelial growth factor receptor 1 (Homo sapiens, UniProt P17948); test: Inhibition of VEGFR1 tyrosine kinase activity in VEGF-stimulated human A498 cells after 60 mins by ELISA; type: cell-based; how it was run: as §2
Sequence of Vascular endothelial growth factor receptor 1 (P17948 whole entry): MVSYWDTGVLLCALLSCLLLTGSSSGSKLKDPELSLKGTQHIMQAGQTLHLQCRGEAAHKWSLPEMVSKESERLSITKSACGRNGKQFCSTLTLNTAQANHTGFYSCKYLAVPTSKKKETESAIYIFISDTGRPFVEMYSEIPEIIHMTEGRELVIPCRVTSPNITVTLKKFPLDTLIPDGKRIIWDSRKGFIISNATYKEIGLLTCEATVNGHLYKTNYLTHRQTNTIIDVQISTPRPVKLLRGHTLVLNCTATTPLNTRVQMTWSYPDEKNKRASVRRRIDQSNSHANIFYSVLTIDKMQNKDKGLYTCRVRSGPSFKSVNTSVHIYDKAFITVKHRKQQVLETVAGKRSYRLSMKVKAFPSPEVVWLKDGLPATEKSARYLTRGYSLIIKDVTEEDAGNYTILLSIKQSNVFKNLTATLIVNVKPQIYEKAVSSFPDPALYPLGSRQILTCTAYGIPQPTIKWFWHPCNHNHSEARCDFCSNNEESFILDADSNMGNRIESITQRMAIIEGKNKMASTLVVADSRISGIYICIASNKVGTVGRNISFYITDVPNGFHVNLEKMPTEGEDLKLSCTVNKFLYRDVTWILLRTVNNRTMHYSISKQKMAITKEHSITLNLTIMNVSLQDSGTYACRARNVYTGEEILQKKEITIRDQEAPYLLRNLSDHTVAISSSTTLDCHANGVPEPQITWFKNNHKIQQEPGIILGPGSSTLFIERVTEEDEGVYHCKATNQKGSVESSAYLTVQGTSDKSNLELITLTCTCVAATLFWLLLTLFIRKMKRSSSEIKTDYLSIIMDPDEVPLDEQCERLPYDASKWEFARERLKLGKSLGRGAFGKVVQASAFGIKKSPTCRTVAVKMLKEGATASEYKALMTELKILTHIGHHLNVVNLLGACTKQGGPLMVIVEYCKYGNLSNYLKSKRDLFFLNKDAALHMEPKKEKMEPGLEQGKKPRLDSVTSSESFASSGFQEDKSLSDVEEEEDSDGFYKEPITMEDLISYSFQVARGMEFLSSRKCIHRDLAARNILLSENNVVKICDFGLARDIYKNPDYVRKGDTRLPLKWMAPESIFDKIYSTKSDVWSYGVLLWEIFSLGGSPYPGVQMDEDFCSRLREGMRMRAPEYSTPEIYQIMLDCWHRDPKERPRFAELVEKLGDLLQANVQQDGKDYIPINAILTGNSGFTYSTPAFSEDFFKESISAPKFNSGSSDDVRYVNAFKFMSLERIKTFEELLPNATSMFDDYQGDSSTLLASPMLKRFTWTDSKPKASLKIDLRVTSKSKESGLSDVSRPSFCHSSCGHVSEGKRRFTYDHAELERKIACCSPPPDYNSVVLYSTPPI

T1 sequence (P35968 whole entry): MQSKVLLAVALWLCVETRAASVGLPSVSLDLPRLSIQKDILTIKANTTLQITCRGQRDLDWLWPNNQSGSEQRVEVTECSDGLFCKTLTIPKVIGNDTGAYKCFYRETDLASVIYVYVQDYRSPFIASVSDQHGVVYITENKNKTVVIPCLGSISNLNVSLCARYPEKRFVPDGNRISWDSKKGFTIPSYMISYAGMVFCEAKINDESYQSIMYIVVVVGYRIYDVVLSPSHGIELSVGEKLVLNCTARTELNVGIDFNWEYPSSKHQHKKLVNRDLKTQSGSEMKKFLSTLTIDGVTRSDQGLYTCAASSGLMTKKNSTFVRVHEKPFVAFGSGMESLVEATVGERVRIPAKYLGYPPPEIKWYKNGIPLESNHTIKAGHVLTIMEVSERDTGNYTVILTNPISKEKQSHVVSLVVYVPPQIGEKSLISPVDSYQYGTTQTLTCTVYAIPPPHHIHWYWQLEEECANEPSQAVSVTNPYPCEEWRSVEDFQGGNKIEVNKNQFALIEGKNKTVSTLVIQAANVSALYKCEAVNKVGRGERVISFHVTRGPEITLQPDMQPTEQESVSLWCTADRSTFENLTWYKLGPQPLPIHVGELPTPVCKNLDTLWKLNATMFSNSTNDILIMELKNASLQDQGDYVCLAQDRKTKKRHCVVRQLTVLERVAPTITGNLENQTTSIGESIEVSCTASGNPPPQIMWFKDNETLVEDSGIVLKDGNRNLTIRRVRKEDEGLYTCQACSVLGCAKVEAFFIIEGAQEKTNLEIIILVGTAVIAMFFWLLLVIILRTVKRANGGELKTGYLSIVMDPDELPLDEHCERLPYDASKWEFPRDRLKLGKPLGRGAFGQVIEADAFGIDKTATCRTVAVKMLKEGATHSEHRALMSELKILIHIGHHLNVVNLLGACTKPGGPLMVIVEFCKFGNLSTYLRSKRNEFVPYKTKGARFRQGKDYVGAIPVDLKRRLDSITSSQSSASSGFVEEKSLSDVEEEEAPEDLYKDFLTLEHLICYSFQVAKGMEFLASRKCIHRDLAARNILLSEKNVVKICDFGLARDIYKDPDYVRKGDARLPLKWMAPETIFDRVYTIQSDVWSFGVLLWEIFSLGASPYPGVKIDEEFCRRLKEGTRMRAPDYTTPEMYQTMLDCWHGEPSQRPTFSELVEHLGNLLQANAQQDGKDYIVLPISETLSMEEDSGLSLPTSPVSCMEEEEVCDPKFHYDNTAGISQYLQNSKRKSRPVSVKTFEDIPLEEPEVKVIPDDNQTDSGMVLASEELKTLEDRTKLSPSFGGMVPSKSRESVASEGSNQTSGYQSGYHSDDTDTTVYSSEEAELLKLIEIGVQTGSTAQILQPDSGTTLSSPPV

SMILES | IC50 [1] [µM] | Ratio IC50 [2] | Ratio IC50 [3] | IC50 (A-431) [µM] | IC50 [4] [µM] | IC50 [5] [µM] | IC50 [6] [µM]
Nc1nc(Nc2ccc(Cl)cc2F)c2cc(Cc3cccc4ccccc34)[nH]c2n1 | 0.48 | 39 | 25 | 46.7 | > 200 | 193 | > 200
COc1ccc(OC)c(Cc2cc3c(Nc4ccc(Cl)cc4)nc(N)nc3[nH]2)c1 | 56.7 |  |  | 5.8 | > 200 | 44.3 | 15.2
Cc1ccccc1Cc1cc2c(Nc3ccc(Cl)cc3)nc(N)nc2[nH]1 | 45.4 |  |  | 5.6 | 0.24 | > 300 | 45.9
COc1ccc(OC)c(Cc2cc3c(Nc4cccc(Br)c4)nc(N)nc3[nH]2)c1 | 0.62 |  |  | > 50 |  |  | 
COc1ccc(OC)c(Cc2cc3c(Nc4ccc(Cl)cc4F)nc(N)nc3[nH]2)c1 | 0.1 | 189 | 120 | 13.4 | 113 | 146 | 186
Cc1ccccc1Cc1cc2c(Nc3ccc(Cl)cc3F)nc(N)nc2[nH]1 | 29.8 |  |  | > 200 | > 200 | > 300 | 16
Nc1nc(Nc2ccc(Cl)cc2)c2cc(Cc3cccc4ccccc34)[nH]c2n1 | 32.1 |  |  |  |  |  | > 200
